# Reference: ChEMBL document CHEMBL2086264
# pIC50: −log10 of the molar value. Active and inactive are the calls of the source. The calls are words filed in the database; no cut-off is given here.
# Key:
# [1] = tested on: Bacillus anthracis; test: Inhibition of RNA synthesis in Bacillus anthracis sterne assessed as Inhibition of [3H]uracil incorporation into RNA incubated for 15 mins prior to [3H]uracil addition measured after 30 mins by scintillation counting; assay type: functional, organism-based
# [2] = tested on: Enterococcus faecalis; test: Antibacterial activity against Enterococcus faecalis ATCC 33186 after overnight incubation by microbroth dilution assay; assay type: functional
# How it was run: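 CLSI microbroth dilution in Mueller-Hinton broth; compounds dissolved in DMSO, twofold serial dilutions giving final 200–0.0125 µg/mL. Inoculum from single colony grown at 37°C to mid-log (OD600 0.5), diluted to final OD600 0.0005 (~10^5 CFU/mL). Incubated overnight at 37°C; MIC = lowest concentration inhibiting 90% of visible growth.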
# [3] = tested on: Bacillus anthracis; test: Inhibition of DNA synthesis in Bacillus anthracis sterne assessed as Inhibition of [3H]thymidine incorporation into DNA incubated for 15 mins prior to [3H]thymidine addition measured after 30 mins by scintillation counting; assay type: functional, organism-based
# [4] = tested on: Streptococcus pneumoniae; test: Antibacterial activity against Streptococcus pneumoniae R6 after overnight incubation by microbroth dilution assay; assay type: functional
# How it was run: (§1)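 CLSI M7A7 microbroth dilution in Mueller-Hinton broth; S. pneumoniae broth given 5% lysed horse blood. DMSO stocks of 10 mg/mL; twofold dilutions to final 200–0.0125 µg/mL. Mid-log inoculum (OD600 0.5) diluted to final OD600 0.0005 (~10^5 CFU/mL). Overnight at 37°C; MIC is the lowest concentration inhibiting 90% of visible growth.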
# [5] = Inhibition of Staphylococcus aureus PlsY expressed in Escherichia coli FB23281 using [U-14C]glycerol-PO4 as substrate after 20 mins by scintillation counting
# How it was run: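 Membranes from E. coli FB23281 (ΔplsY) expressing S. aureus PlsY (SA1187), 4 µg per reaction. pH 7.4 buffer of 100 mM Tris–HCl, 150 mM NaCl, 1 mg/mL BSA and 5 mM Na3VO4, with 100 µM [U-14C]glycerol-PO4. Started with 16:0-PO4 (final 100 µM), 20 min at 37°C. Spotted on filter discs, washed in graded ice-cold TCA, scintillation counted.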
# [6] = tested on: Bacillus anthracis; test: Antibacterial activity against Bacillus anthracis after overnight incubation by microbroth dilution assay; assay type: functional
# [7] = tested on: Staphylococcus aureus; test: Antibacterial activity against Staphylococcus aureus ATCC 29213 after overnight incubation by microbroth dilution assay; assay type: functional; how it was run: as §1
# [8] = tested on: Bacillus subtilis; test: Antibacterial activity against Bacillus subtilis ATCC 23857 after overnight incubation by microbroth dilution assay; assay type: functional; how it was run: as §1
# [9] = tested on: Bacillus anthracis; test: Inhibition of protein synthesis in Bacillus anthracis sterne assessed as Inhibition of [3H]amino acid incorporation into protein incubated for 15 mins prior to [3H]amino acid addition measured after 30 mins by scintillation counting; assay type: functional, organism-based
SMILES,inhibition [1],MIC90 [2] [mg/L],inhibition [3],MIC90 [4] [mg/L],pIC50 [5],MIC90 [6] [mg/L],MIC90 [7] [mg/L],MIC90 [8] [mg/L],inhibition [9]
CCCCCCCCCCCCCCCC(=O)NS(=O)(=O)Oc1ccc2ncccc2c1,Active,200,Active,1.56,5.05,3.13,> 200,200,Active
CCCCCCCCCCCCCCCC(=O)NS(=O)(=O)OC1CCCCC1 [CYCLOHEXYL PALMITOYLSULFAMATE],Active,> 200,Active,100,5.30,6.25,> 200,> 200,Active
CCCCCCCCCCCCCCCC(=O)NS(=O)(=O)Oc1ccc(CCNC(=O)OC(C)(C)C)cc1,Active,> 200,Active,3.13,4.66,1.56,> 200,> 200,Active
CCCCCCCCCCCCCCCC(=O)NS(=O)(=O)Oc1ccc(Cl)c(Cl)c1,Active,100,Active,> 200,5.05,12.5,> 200,100,Active
CCCCCCCCCCCCCC(=O)NS(=O)(=O)Oc1ccc(OC)cc1,Active,6.25,Active,> 200,5.22,0.78,> 200,> 200,Active
O=C(CCCCCCCCCCc1ccccc1)NS(=O)(=O)Oc1ccccc1,Active,12.5,Active,200,5.10,3.13,6.25,100,Active
CCCCCCCCCCCCCCCC(=O)NS(=O)(=O)Oc1ccccc1 [PHENYL PALMITOYLSULFAMATE],Active,50,Active,> 200,5.10,3.13,> 200,50,Active
CCCCCCCCCCCCCCCC(=O)NS(=O)(=O)Oc1ccc(CC(=O)OC)cc1,Active,> 200,Active,0.78,4.96,3.13,25,> 200,Active
CCCCCCCCCCCCCCCC(=O)NS(=O)(=O)OC1CCOC1 (stereo unspecified),Active,> 200,Active,> 200,4.35,1.56,25,> 200,Active
CCCCCCCCCCCCCCCC(=O)NS(=O)(=O)OC1CCNCC1,Active,> 200,Active,> 200,< 4.00,> 100,> 200,> 200,Active
CCCCCCCCCCCCCCCC(=O)NS(=O)(=O)Oc1ccc(OC)cc1,Active,3.12,Active,12.5,5.10,3.13,12.5,3.12,Active
CCCCCCCCCCCCCCCC(=O)NS(=O)(=O)Oc1ccc2c(OS(N)(=O)=O)coc2c1,Active,100,Active,3.13,4.39,3.13,25,100,Active
CCCCCCCCCCCCCCCC(=O)NS(=O)(=O)OC1CCCC1 [CYCLOPENTYL PALMITOYLSULFAMATE],Active,> 200,Active,> 200,< 4.00,> 100,> 200,> 200,Active
CCCCCCCCCCCCCCCC(=O)NS(=O)(=O)Oc1ccc(Cl)cc1,Active,> 200,Active,100,5.22,6.25,> 200,> 200,Active
C=CCCCCCCCCC(=O)NS(=O)(=O)Oc1ccc(OC)cc1,Active,1.6,Active,200,4.57,12.5,12.5,6.25,Active
CCCCCCCCCCCCCCCC(=O)NS(=O)(=O)Oc1ccc(-c2ccc([N+](=O)[O-])cc2)cc1,Active,> 200,Active,0.78,4.96,1.56,100,> 200,Active
O=C(/C=C/c1ccc(-c2ccccc2)cc1)NS(=O)(=O)Oc1ccccc1,Active,50,Active,100,< 4.00,100,25,> 200,Active
CCCCCCCCCCCCCCCC(=O)NS(=O)(=O)Oc1ccc(C(=O)OCC)cc1,Active,> 200,Active,1.56,5.00,3.13,6.25,> 200,Active
CCCCCCCCCCCCCCCC(=O)NS(=O)(=O)Oc1ccc2c(c1)OCO2,Active,> 200,Active,3.13,4.92,> 100,100,> 200,Active
